# Results collected from several papers.
# Lines come from different studies, so protocols differ.
# Target: Serine/threonine-protein kinase LATS1 (LATS1, Homo sapiens, UniProt O95835)
# Residues used in one study (O95835 1-1130): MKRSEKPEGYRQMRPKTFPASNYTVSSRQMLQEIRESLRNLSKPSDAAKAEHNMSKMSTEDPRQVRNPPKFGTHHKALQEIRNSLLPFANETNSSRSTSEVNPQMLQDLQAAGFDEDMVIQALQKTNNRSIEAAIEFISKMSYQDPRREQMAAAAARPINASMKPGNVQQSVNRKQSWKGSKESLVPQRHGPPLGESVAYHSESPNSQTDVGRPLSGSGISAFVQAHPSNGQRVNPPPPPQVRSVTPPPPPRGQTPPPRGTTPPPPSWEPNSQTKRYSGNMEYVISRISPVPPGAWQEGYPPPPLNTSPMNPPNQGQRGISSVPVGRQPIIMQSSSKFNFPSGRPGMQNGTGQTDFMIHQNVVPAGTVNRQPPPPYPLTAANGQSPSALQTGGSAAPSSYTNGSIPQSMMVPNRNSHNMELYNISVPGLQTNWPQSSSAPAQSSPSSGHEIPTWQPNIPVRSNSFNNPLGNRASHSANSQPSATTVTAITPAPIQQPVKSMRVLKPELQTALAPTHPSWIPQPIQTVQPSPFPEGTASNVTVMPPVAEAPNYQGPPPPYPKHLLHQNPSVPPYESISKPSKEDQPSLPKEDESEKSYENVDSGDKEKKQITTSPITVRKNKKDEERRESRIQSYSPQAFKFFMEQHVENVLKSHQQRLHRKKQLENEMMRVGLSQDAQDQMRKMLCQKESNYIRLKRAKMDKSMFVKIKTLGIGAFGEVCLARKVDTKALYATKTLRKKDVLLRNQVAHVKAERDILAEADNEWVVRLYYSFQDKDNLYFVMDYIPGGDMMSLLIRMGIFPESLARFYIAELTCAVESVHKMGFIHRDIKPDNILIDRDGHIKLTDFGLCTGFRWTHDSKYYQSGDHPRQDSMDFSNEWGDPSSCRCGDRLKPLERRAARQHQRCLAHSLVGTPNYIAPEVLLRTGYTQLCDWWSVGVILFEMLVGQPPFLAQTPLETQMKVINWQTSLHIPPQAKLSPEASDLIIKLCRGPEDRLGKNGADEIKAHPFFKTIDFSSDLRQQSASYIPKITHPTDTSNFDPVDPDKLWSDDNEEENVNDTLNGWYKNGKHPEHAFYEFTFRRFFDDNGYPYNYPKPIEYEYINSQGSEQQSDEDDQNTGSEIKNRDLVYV
SMILES,assay,conditions,remaining binding [%]
O=C(NCCCN1CCOCC1)c1ccc(Nc2nccc(-c3cc4ccccc4s3)n2)cc1,"binding, competition with immobilised ligand",1 µM,100
c1cncc(-c2cccc(Nc3nccc(NC4CCCCC4)n3)c2)c1,"binding, competition with immobilised ligand",10 µM,19
CN(CCCC(F)(F)F)c1nccc(-c2cnn3ncccc23)n1,binding,1 µM,78
O=C(Nc1ccc(Oc2ccc(F)cc2)cc1)N1CCc2ncccc2[C@H]1c1ccc(F)cc1,"cell-free assay, competition with immobilised ligand",1 µM,86
Cc1cnn2ncc(-c3ccnc(N(C)C)n3)c2c1,binding,1 µM,48
N#Cc1ccc(Nc2ccc3[nH]c(=O)[nH]c3c2)c(Cl)c1,"cell-free assay, competition with immobilised ligand",1 µM,76
O=C(NCCCN1CCOCC1)c1ccc(Nc2ncc(Cl)c(-c3ccc(Cl)s3)n2)cc1,"binding, competition with immobilised ligand",1 µM,42
COc1ncc2cc3ccccc3nc2c1C#N,"cell-free assay, competition with immobilised ligand",5 µM,93
Cc1cnc(Nc2ccc(C(=O)N3CCC(N4CCCC4)CC3)cc2)nc1-c1cc2ccccc2s1,"binding, competition with immobilised ligand",1 µM,89
CCCCN(CCCC)C(=O)CN1C[C@@H](c2cc(OC)c3c(c2)OCO3)[C@H](C(=O)O)[C@H]1CC(C)(C)CCC,"cell-free assay, competition with immobilised ligand",1 µM,75.2
N[C@@H]1CCN(c2nccc(-c3cnn4ncccc34)n2)C1,binding,1 µM,100
COc1cnc(Nc2cccc(S(N)(=O)=O)c2)nc1N1CCN(c2ccccc2)CC1,"binding, competition with immobilised ligand",1 µM,100
O=C(NCC1CCOCC1)c1n[nH]cc1NC(=O)c1c(F)cccc1F,"binding, competition with immobilised ligand",1 µM,100
CN(C)c1nccc(-c2cnn3ncccc23)n1,binding,1 µM,100
C[C@@H](c1ccc(-n2cnc3c(N)ncnc32)cc1)N1CCc2nn(C)c(Cc3ccccc3)c2C1=O,"binding, competition with immobilised ligand",0.1 µM,100
Cc1nc(Cc2cccc(C(F)(F)F)c2)sc1-c1ccc(C(N)=O)nc1,"cell-free assay, competition with immobilised ligand",1 µM,100
Nc1ncc2c(n1)-c1c([nH]c3ccc(C#CC4CC4)cc13)CCCC2,"binding, competition with immobilised ligand",1 µM,92
CCOCCn1cc(C(=O)Nc2ccc(-n3nc(-c4cccnc4)cc3C(F)(F)F)cn2)ccc1=O,"cell-free assay, competition with immobilised ligand",1 µM,69
C[C@@H]1CCN(c2nccc(-c3cnn4ncccc34)n2)C1,binding,1 µM,100
NS(=O)(=O)c1cc(NC(=O)Cc2ccccc2)ccc1Oc1cccc(Cl)c1,"cell-free assay, competition with immobilised ligand",1 µM,79
CN(C)c1ncc(F)c(-c2cnn3ncccc23)n1,binding,1 µM,100
